Test results published in ChEMBL document CHEMBL4257524, “Design and synthesis of conformationally constraint Dyrk1A inhibitors by creating an intramolecular H-bond involving a benzothiazole core” (Medchemcomm, 2018).

Tests used:
[1] = biological target: T1, Dual specificity protein kinase CLK1 (Homo sapiens, UniProt P49759); experiment: Inhibition of recombinant GST-tagged human CLK1 expressed in Escherichia coli at 5 uM using RSRSRSRSR peptide as substrate in presence of [gamma-32P]-ATP
Target sequence in this assay (P49759 whole entry, looked up, the tested form may be a part): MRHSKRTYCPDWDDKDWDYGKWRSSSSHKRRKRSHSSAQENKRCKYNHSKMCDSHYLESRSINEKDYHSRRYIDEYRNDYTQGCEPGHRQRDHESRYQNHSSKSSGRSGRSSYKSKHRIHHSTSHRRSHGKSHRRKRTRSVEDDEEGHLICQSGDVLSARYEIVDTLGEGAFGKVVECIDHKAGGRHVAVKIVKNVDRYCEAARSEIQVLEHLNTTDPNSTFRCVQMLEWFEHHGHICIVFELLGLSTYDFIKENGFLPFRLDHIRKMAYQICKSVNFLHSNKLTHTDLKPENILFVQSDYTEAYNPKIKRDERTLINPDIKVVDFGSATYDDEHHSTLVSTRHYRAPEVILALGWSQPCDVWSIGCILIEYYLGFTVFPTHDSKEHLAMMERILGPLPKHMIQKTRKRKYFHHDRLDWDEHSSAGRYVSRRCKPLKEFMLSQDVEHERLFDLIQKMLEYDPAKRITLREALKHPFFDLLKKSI

[2] = species on record: Homo sapiens; experiment: Selectivity ratio of IC50 for full length recombinant human GST-tagged Dyrk1B to IC50 for recombinant human N-terminal His6-tagged Dyrk1A catalytic domain
How it was run: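 Ratio of Dyrk1B IC50 to Dyrk1A IC50. Both IC50s determined with ATP at 15 μM, from means of at least two independent duplicate experiments.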

[3] = biological target: Homeodomain-interacting protein kinase 1 (Homo sapiens) (UniProt Q86Z02); experiment: Inhibition of recombinant human GST-tagged HIPK1 expressed in baculovirus expression system at 5 uM relative to control
How it was run: (§1)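 Kinase panel run at a single 5 μM inhibitor concentration with ATP at 100 μM. Activity expressed as % inhibition. Values are means of at least two duplicates.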

[4] = biological target: T1, Dual specificity protein kinase CLK1; experiment: Inhibition of recombinant GST-tagged human CLK1 expressed in Escherichia coli using RSRSRSRSR peptide as substrate in presence of [gamma-32P]-ATP
How it was run: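 CLK1 IC50 determined in kinase assay with ATP at 15 μM.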
Target sequence in this assay (P49759 whole entry, the tested form may be a part): as the sequence (P49759 whole entry, looked up, the tested form may be a part) above

[5] = biological target: T2, Serine/threonine-protein kinase haspin (Homo sapiens) (UniProt Q8TF76); experiment: Inhibition of recombinant human N-terminal GST-tagged Haspin expressed in baculovirus expression system at 5 uM relative to control; how it was run: as §1
T2 sequence (whole entry): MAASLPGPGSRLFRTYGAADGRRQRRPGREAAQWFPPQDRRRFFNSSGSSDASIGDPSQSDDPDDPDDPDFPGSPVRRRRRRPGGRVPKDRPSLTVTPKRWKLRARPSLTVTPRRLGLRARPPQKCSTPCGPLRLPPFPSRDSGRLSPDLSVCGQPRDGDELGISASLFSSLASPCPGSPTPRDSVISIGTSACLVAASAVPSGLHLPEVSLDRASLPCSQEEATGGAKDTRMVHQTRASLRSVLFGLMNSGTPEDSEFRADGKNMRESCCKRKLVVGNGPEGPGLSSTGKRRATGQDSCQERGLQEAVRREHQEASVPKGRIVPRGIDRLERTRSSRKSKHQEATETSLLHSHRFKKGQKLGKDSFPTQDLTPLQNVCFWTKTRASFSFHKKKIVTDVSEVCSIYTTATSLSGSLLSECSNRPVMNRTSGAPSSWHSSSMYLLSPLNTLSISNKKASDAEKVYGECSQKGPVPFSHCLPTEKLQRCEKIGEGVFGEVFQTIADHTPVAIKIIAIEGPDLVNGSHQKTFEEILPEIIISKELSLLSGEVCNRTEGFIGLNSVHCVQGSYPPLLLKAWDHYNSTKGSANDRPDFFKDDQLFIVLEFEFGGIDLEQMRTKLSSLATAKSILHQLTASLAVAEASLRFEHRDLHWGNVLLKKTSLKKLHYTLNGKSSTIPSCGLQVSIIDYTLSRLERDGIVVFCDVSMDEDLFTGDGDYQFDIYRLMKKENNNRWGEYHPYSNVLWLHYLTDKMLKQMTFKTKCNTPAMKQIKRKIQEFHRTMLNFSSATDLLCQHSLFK

[6] = biological target: Myosin light chain kinase, smooth muscle (Homo sapiens) (UniProt Q15746); experiment: Inhibition of full length recombinant human GST-tagged MLCK expressed in baculovirus expression system at 5 uM relative to control; how it was run: as §1
Myosin light chain kinase, smooth muscle (Homo sapiens), sequence (Q15746 whole entry): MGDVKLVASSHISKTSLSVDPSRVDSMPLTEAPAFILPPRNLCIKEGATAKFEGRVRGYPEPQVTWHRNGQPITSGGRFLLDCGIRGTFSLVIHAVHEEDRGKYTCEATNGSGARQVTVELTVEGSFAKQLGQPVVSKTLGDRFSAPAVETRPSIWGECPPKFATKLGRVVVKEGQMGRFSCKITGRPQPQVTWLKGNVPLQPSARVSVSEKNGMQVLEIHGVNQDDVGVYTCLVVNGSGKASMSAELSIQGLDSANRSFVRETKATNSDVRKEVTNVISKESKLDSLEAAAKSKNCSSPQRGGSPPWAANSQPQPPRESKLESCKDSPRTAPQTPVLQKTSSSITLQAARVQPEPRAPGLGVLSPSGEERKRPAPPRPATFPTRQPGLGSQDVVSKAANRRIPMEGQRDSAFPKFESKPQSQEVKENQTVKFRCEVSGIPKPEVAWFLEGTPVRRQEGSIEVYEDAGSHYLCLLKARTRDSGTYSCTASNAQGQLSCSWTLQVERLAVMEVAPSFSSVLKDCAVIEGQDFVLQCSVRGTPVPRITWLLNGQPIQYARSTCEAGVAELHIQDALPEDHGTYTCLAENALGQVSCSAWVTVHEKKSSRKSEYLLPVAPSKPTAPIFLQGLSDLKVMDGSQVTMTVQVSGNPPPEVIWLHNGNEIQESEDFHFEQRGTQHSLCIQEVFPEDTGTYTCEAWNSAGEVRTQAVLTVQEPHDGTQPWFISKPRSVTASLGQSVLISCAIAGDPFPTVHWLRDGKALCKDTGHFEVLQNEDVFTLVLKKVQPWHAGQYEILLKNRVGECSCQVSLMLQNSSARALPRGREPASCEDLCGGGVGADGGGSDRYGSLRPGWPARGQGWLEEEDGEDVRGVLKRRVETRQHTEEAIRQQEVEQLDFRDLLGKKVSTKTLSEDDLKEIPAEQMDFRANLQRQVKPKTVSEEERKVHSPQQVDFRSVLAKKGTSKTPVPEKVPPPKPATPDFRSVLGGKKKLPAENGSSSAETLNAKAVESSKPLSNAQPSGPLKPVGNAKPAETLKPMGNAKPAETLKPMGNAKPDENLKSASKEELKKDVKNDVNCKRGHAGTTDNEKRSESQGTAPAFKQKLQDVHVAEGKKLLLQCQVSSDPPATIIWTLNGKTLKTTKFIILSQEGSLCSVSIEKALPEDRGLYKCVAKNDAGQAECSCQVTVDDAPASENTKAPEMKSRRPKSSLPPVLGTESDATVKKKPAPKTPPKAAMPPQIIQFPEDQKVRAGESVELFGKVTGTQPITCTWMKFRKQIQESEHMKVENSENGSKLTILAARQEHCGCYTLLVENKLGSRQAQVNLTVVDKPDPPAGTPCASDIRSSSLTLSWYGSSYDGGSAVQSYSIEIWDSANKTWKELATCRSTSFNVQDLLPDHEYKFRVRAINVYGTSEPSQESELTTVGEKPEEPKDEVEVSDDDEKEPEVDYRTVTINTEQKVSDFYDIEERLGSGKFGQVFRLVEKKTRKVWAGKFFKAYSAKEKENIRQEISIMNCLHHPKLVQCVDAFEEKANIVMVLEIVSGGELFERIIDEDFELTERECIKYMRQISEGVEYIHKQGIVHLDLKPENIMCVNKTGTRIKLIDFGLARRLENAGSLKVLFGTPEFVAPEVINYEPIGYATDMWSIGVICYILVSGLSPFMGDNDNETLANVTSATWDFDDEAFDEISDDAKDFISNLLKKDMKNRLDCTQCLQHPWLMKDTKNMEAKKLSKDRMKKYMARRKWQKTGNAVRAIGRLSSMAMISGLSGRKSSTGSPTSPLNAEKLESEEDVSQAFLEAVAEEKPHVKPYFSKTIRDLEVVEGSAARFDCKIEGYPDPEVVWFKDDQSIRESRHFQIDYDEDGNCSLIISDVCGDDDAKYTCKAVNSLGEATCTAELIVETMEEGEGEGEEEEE

[7] = biological target: SRSF protein kinase 1 (Homo sapiens) (UniProt Q96SB4); experiment: Inhibition of full length recombinant human His-tagged SRPK1 expressed in baculovirus expression system at 5 uM relative to control; how it was run: as §1
[8] = species on record: Homo sapiens; experiment: Selectivity ratio of IC50 for recombinant GST-tagged human CLK1 to IC50 for recombinant human N-terminal His6-tagged Dyrk1A catalytic domain
[9] = Drug metabolism in human liver S9 fraction assessed as CYP450-mediated metabolite formation by measuring parent compound remaining at 0.3 uM after 60 mins by LC-MS/MS analysis; format: ADME, subcellular; conditions: s9, 1 h
How it was run: (§2)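 Pooled human liver S9 fraction incubated with compound at 37 °C. Samples taken at 0, 15, 30 and 60 min, and parent compound quantified by MS. Half-life and parent compound remaining derived from these measurements.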

[10] = biological target: T3, Dual specificity tyrosine-phosphorylation-regulated kinase 1B (Homo sapiens, UniProt Q9Y463); experiment: Inhibition of full length recombinant human GST-tagged Dyrk1B expressed in baculovirus expression system at 0.5 uM using KKISGRLSPIMTEQ-NH2 peptide as substrate in presence of [gamma-32P]-ATP relative to control
How it was run: (§3)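 Dyrk1B kinase assay with ATP at 15 μM. Single-point % inhibition measured at 0.5 μM, and IC50 determined. Values are means of at least two independent experiments, each run in duplicate, with standard deviation <10%.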
Target sequence in this assay (Q9Y463 whole entry, looked up): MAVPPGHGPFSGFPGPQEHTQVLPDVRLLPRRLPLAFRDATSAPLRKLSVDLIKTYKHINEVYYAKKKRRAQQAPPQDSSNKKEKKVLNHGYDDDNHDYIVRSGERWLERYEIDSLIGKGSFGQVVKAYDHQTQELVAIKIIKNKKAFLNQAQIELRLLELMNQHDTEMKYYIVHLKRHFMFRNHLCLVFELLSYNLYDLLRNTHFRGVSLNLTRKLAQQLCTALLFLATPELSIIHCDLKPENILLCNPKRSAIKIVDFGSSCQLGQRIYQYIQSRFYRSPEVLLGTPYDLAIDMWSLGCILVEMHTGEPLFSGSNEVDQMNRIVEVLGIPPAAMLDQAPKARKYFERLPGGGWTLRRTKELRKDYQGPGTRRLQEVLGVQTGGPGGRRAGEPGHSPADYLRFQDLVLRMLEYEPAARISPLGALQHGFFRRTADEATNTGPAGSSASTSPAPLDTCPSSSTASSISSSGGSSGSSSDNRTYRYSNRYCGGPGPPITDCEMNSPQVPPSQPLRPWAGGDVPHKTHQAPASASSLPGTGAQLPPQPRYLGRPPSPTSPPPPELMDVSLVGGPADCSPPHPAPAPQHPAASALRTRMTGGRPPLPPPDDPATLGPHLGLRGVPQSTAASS

[11] = biological target: Casein kinase I isoform delta (Homo sapiens) (UniProt P48730); experiment: Inhibition of full length recombinant human GST-tagged CK1delta expressed in baculovirus expression system at 5 uM relative to control; how it was run: as §1
Casein kinase I isoform delta (Homo sapiens), sequence (P48730 whole entry, looked up, canonical isoform): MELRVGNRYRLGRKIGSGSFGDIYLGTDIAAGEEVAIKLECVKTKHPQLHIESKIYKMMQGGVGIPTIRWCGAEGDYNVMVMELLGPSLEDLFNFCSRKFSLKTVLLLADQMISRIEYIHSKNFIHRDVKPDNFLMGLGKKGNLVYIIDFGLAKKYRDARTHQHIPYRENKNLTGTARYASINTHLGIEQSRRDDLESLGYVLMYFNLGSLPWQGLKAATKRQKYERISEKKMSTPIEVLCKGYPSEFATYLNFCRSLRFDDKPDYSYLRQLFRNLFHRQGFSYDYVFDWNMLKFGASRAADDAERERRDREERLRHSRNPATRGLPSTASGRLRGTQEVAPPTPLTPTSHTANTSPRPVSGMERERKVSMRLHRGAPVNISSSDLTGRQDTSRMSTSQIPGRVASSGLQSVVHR

[12] = Half life in human liver S9 fraction assessed as CYP450-mediated compound degradation at 0.3 uM after 15 to 60 mins by LC-MS/MS analysis; format: ADME, subcellular; how it was run: as §2
[13] = biological target: Serine/threonine-protein kinase pim-1 (Homo sapiens) (UniProt P11309); experiment: Inhibition of full length recombinant human His-tagged PIM1 expressed in baculovirus expression system at 5 uM relative to control; how it was run: as §1
Serine/threonine-protein kinase pim-1 (Homo sapiens), sequence (P11309 whole entry, looked up, the tested form may be a part): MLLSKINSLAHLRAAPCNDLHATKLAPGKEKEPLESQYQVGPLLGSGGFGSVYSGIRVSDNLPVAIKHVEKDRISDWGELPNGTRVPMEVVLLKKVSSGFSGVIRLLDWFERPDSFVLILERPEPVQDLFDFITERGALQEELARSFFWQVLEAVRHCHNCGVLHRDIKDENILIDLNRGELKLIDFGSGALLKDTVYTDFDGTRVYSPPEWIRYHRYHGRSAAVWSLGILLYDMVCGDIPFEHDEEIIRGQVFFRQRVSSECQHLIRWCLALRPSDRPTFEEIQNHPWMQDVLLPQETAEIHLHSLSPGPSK

[14] = biological target: T4, Dual specificity tyrosine-phosphorylation-regulated kinase 1A (Homo sapiens, UniProt Q13627); experiment: Inhibition of recombinant human N-terminal His6-tagged Dyrk1A catalytic domain expressed in Escherichia coli BL21 (DE3) at 5 uM using KKISGRLSPIMTEQ-NH2 peptide as substrate in presence of [gamma-32P]-ATP relative to control; how it was run: as §1
[15] = biological target: Cyclin-dependent kinase 5/CDK5 activator 1 (Homo sapiens) (UniProt Q00535+Q15078); experiment: Inhibition of full length recombinant human GST-tagged CDK5/His-tagged p25 expressed in baculovirus expression system at 5 uM relative to control; how it was run: as §1
Cyclin-dependent kinase 5/CDK5 activator 1 (Homo sapiens), sequence (Q00535 whole entry): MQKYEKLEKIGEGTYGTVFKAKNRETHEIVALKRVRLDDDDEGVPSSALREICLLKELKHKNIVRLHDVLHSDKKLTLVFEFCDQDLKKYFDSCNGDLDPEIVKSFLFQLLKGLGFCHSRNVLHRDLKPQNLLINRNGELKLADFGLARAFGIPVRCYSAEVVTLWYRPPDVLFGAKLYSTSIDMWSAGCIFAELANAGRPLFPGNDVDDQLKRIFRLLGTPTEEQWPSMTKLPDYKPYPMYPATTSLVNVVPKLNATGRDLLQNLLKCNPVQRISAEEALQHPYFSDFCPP
Cyclin-dependent kinase 5/CDK5 activator 1 (Homo sapiens), sequence (Q15078 99-307 partner limits assumed): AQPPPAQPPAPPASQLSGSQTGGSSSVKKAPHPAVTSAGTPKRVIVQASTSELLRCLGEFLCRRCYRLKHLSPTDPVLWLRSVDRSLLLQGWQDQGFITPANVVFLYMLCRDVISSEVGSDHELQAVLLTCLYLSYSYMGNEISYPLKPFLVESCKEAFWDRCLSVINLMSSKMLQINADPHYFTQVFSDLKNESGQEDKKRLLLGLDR

[16] = biological target: T3, Dual specificity tyrosine-phosphorylation-regulated kinase 1B; experiment: Inhibition of full length recombinant human GST-tagged Dyrk1B expressed in baculovirus expression system using KKISGRLSPIMTEQ-NH2 peptide as substrate in presence of [gamma-32P]-ATP; how it was run: as §3
Target sequence in this assay (Q9Y463 whole entry): as the sequence (Q9Y463 whole entry, looked up) above

[17] = biological target: T5, Serine/threonine-protein kinase 17A (Homo sapiens) (UniProt Q9UEE5); experiment: Inhibition of full length recombinant human GST-tagged STK17A expressed in baculovirus expression system at 5 uM relative to control; how it was run: as §1
T5 sequence (whole entry): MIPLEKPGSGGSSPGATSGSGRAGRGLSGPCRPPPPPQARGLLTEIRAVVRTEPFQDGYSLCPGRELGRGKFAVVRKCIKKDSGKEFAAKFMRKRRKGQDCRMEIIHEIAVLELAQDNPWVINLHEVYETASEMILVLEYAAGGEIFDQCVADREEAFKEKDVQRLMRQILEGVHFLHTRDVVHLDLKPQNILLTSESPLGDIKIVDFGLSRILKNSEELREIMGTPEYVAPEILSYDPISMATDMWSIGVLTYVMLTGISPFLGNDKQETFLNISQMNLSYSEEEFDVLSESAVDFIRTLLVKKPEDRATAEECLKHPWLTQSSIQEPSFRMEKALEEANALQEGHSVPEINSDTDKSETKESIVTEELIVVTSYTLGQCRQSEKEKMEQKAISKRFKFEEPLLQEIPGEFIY

[18] = biological target: T4, Dual specificity tyrosine-phosphorylation-regulated kinase 1A; experiment: Inhibition of recombinant human N-terminal His6-tagged Dyrk1A catalytic domain expressed in Escherichia coli BL21 (DE3) using KKISGRLSPIMTEQ-NH2 peptide as substrate in presence of [gamma-32P]-ATP
[19] = biological target: BDNF/NT-3 growth factors receptor (Homo sapiens) (UniProt Q16620); experiment: Inhibition of recombinant human His-tagged NTRK2 expressed in baculovirus expression system at 5 uM relative to control; how it was run: as §1

## CN1CCN(C(=O)c2ccc(NC(=O)Nc3nc4ccc(O)cc4s3)cc2)CC1
[1]
  inhibition: 72%
[2]
  Ratio IC50: 16
[3]
  inhibition: 50%
[4]
  IC50: 730 nM
[5]
  inhibition: 1%
[6]
  inhibition: 45%
[7]
  inhibition: 5%
[8]
  Ratio IC50: > 7
[9]
  Stability: 88%
[10]
  inhibition: 21%
[11]
  inhibition: 9%
[12]
  half-life at 0.3 µM: > 60 min
[13]
  inhibition: 29%
[14]
  inhibition: 85%
[15]
  inhibition: 2%
[16]
  IC50: 1510 nM
[17]
  inhibition: 39%
[18]
  IC50: 95 nM
[19]
  inhibition: 13%

## COc1ccc2nc(NC(=O)Nc3ccccc3)sc2c1
[10]
  inhibition: 0%

## O=C(Cc1cccc(O)c1)Nc1nc2ccc(O)cc2s1
[10]
  inhibition: 0%

## COc1ccc2nc(NC(=O)Oc3ccccc3)sc2c1
[10]
  inhibition: 0%

## O=C(Nc1ccc(C(=O)NCc2ccccc2)cc1)Nc1nc2ccc(O)cc2s1
[10]
  inhibition: 69%
[12]
  half-life at 0.3 µM: 33 min
[16]
  IC50: 130 nM
[18]
  IC50: 63 nM

## O=C(Nc1ccccc1)Nc1nc2ccc(O)cc2s1
[10]
  inhibition: 43.6%
[16]
  IC50: 710 nM
[18]
  IC50: 163 nM

## COc1cccc(CC(=O)Nc2nc3ccc(OC)cc3s2)c1
[10]
  inhibition: 25%

## COc1ccc2nc(NC(=O)NCCN3CCOCC3)sc2c1
[10]
  inhibition: 0%

## O=C(Nc1nc2ccc(O)cc2s1)Oc1ccccc1
[10]
  inhibition: 0%

## O=C(Nc1ccccc1)Nc1nnc(-c2ccncc2)s1
[10]
  inhibition: 12%

## COc1ccc2nc(NC(=O)Nc3ccc(C(=O)N4CCN(C)CC4)cc3)sc2c1
[10]
  inhibition: 0%

## O=C(Nc1cccc(O)c1)Nc1nc2ccc(O)cc2s1
[10]
  inhibition: 54.6%
[16]
  IC50: 370 nM
[18]
  IC50: 134 nM

## C[C@]12CC[C@H]3[C@@H](CCC4=CC(=O)CC[C@@]43C)[C@@H]1CC[C@@H]2O [TESTOSTERONE]
[12]
  half-life at 0.3 µM: 9.6 min

## COc1ccc2nc(NC(=O)Nc3ccc(C(=O)O)cc3)sc2c1
[10]
  inhibition: 0%

## COc1ccc2nc(NC(=O)Nc3ccc(C(=O)NCc4ccccc4)cc3)sc2c1
[10]
  inhibition: 0%

## COc1ccc2nc(NC(=O)NCCCN3CCN(C)CC3)sc2c1
[10]
  inhibition: 0%
